RGS8-Gao reg – regulators of human RGS8-Galphao interaction. response (percent of control binding), % at 10 µM. multiplexed bead flow cytometry, RGS8-Galphao binding; actives lie on both sides. 220,000 tested, 0.34% active. P09471; in the data active = response below about 60% or above about 140%; inactive = in between;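 also: Galphao activated as the GDP aluminium fluoride complex binding bead-coupled RGS8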
Target sequence (P09471 whole entry, looked up): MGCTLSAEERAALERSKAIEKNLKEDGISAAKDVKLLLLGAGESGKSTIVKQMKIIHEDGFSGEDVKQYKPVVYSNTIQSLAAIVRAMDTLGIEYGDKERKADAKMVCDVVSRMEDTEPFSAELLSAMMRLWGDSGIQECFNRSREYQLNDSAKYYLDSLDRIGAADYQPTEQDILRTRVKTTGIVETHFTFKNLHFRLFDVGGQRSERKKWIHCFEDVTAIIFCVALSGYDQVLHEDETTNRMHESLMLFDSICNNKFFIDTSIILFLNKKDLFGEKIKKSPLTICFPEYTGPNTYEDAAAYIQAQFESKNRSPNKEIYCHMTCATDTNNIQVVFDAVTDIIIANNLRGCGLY
RGS7-Gao – modulates binding of RGS7 to human Galphao; Multiplexed bead flow cytometry; actives lie on both sides; binding response (% of control), % at 10 µM; 220,000 tested, 0.35% active; AID 1439; in the data active = binding response below about 49% or above about 150%; inconclusive = no clear call, values can overlap the other calls; inactive = in between;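 also: fluorescent Galphao held in activated GDP-AlF4 state binding bead-coupled RGS7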
ABCG2 inh – inhibitors of human ABCG2 transporter, ABCB1 counter-screen; inhibition, % at 6.6 µM; AID 1325; 190,000 tested, 0.1% active; IgMXP3 cells, JC-1 efflux, flow cytometry; Q9UNQ0;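 active = inhibition above 80%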;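 also: 0% = DMSO and 100% = nicardipine control wells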
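test system = two drug-resistant human cell lines, ABCG2 and ABCB1 | amount = 3 million cells/mL final, two lines in 1:1 ratio | reagent = JC-1 transporter substrate | doses = one concentration, 6.6 µM final | incubation = 10 min at 25 °C | signal = flow cytometric JC-1 green MFI at 530 nm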
ABCB1 inh – blocks JC-1 efflux by human ABCB1 transporter; P08183; AID 1326; 190,000 tested, 0.067% active; inhibition, % at 6.6 µM; CCRF-Adr cells, flow cytometry; in the data active = inhibition above about 40%;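 also: 0% = vehicle and 100% = reference inhibitor; higher value means more JC-1 retained so stronger ABCB1 efflux block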
RGS16-Gao – modulates binding between human RGS16 and Galphao; O15492+P09471; bead-based flow cytometry RGS16-Galphao binding, fluorescence; actives lie on both sides; binding response (% of control), % at 10 µM; 220,000 tested, 0.38% active; AID 1441;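 also: Galphao activated by GDP with aluminum fluoride before binding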
RGS4-Gao reg – modulates binding of RGS4 to human Galphao. Multiplexed bead flow cytometry; actives lie on both sides. binding response (% of control), % at 10 µM. 220,000 tested, 0.33% active. AID 1415; in the data active = binding response below about 49% or above about 150%; inactive = in between;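 also: fluorescent Galphao activated with aluminum fluoride binding bead-coupled RGS4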
RGS4-Gao HTS – RGS4-Galphao interaction regulator (human); 1,600 tested, 99% active; multiplexed bead flow cytometry, RGS–Galpha-o binding; RGS4–Galpha-o binding response, % at 10 µM; shares compounds with RGS16-Gao;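 also: fluorescently labeled Galpha-o bound to GDP with aluminium fluoride binding biotinylated RGS beads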
Biotin-avidin – biotin-avidin bead binding disruption counter-screen. inhibition, % at 10 µM. AID 1783. 1,700 tested, under 10 active. shares compounds with RGS16-Gao. streptavidin beads, fluorescein-biotin binding, flow cytometry;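 active = inhibition above 50%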;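 also: median green fluorescence of gated singlet beads compared with DMSO control wells; 0% = DMSO wells and 100% = complete loss of bead fluorescence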
RGS8-Gao single – confirmation of regulators of human RGS8-Galphao interaction | shares compounds with RGS16-Gao | bead-based flow cytometry RGS8-Galphao binding, fluorescence; actives lie on both sides | binding response (% of control), % at 10 µM | AID 1836 | 1,700 tested, 3% active; in the data active = binding response below about 72% or above about 130%; inactive = in between;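 also: Galphao activated as GDP AlF4 complex before binding bead RGS8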
RGS7-Gao single – confirmation of regulators of human RGS7-Galphao interaction; shares compounds with RGS16-Gao; bead-based flow cytometry RGS7-Galphao binding; actives lie on both sides; response (percent of control binding), % at 10 µM; 1,700 tested, 7.8% active; AID 1837; in the data active = response below about 75% or above about 130%; inactive = in between;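 also: fluorescent Galphao activated with GDP and aluminum fluoride binding bead-coupled RGS7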
RGS16-Gao single – RGS16-Galphao interaction regulation, single point confirmation; 1,700 tested, 4% active; response (% of control binding), % at 10 µM; bead-based flow cytometry, RGS16-Galphao binding; actives lie on both sides; shares compounds with RGS16-Gao; in the data active = response below about 74% or above about 130%; inactive = in between;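 also: Galphao activated as the GDP aluminium fluoride complex binding bead-coupled RGS16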
RGS4-Gao confirm – RGS4-Galphao interaction regulation, single point confirmation | shares compounds with RGS16-Gao | RGS4-Galphao binding, multiplexed bead flow cytometry; actives lie on both sides | binding response (% of control), % at 10 µM | 1,700 tested, 4% active | AID 1840; in the data active = binding response below about 74% or above about 130%; inactive = in between
RGS19-Gao single – RGS19-Galphao interaction regulation, single point confirmation; bead-based flow cytometry RGS19-Galphao binding; actives lie on both sides; 1,700 tested, 5% active; response (percent of control binding), % at 10 µM; shares compounds with RGS16-Gao; in the data active = response below about 50% or above about 160%; inactive = in between;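 also: 100% = no compound control and 0% = blank background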
Target sequence (P09471 whole entry, looked up): as above
Target sequence (P49795 whole entry, looked up): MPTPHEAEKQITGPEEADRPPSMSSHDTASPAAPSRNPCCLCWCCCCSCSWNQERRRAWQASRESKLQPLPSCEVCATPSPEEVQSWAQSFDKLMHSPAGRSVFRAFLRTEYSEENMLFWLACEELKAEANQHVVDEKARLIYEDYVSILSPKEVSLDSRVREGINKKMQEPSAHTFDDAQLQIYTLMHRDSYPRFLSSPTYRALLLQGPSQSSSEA
* hit, by the source's call; i = inactive; ? = inconclusive; / = no result shown; [ ] = dose if it differs, or a comment. Shown are actives, neighbours in structure and some others; about 0.83% of the full set was active somewhere. Unless noted, no rule for the calls is given here.

SMILES	RGS8-Gao reg	RGS7-Gao	ABCG2 inh	ABCB1 inh	RGS16-Gao	RGS4-Gao reg	RGS4-Gao HTS	Biotin-avidin	RGS8-Gao single	RGS7-Gao single	RGS16-Gao single	RGS4-Gao confirm	RGS19-Gao single
CCOC(=O)c1c(C)[nH]c(C)c1C(=O)CSc1nc2ccccc2c(=O)n1-c1ccc(CC)cc1	103	99	5	11	108	100	/	/	/	/	/	/	/
Cn1c(CN2CCN(C(=O)c3ccc(F)cc3)CC2)nc2cc([N+](=O)[O-])ccc21	107	107	12	1	120	104	/	/	/	/	/	/	/
COc1ccc2cc3cc(C(=O)NCCN4CCN(c5ccccc5F)CC4)oc3nc2c1	101	100	6	2	101	102	/	/	/	/	/	/	/
Cc1cc(C)n(-c2nc3ccccc3c(=O)n2OCC(=O)Nc2c(C)cccc2C)n1	174*[activator]	134	2	2	i	149	149*	4	127*[activator]	276*[activator]	210*[activator]	210*[activator]	246*[activator]
CCc1cccc(NC(=O)Cn2c3[n+](c4ccc(C(F)(F)F)cc42)CCCCC3)c1	147*[activator]	126	5	1	238*[activator]	128	128*	-1	106	108	105	108	113
CC1(C)Cc2ccccc2-c2nnc(-c3ccc4ccccc4n3)n21	74	85	14	3	19*	78	78*	1	104	101	106	105	93
CCC(=O)N1CCN(c2ccc(NC(=O)c3ccc4c(c3)OCCO4)cc2)CC1	100	94	0	0	101	97	/	/	/	/	/	/	/
O=C1C(Cl)=C(N2CCCCC2)C(=O)C(Cl)=C1c1cnc(N2CCCCC2)s1	50*	43*	0	0	32	69	69*	1	37*	16*	27*	59*	-8.5*
CCCCn1c(/N=C/c2ccc3c(c2)OCO3)nc2ccccc21	/	/	-1	-1	/	/	/	1	101	100	99	99	100
O=C1CCCC2=C1C(c1cccs1)n1ncnc1N2 (stereo not given)	105	163*[activator]	0	0	142	202*[activator]	/	-1	93	61*	72*	74*	40*
CC(C)=NOc1nc(N(C)C)nc(N(C)C)n1	130	108	2	0	208*[activator]	108	108*	-2	108	102	111	104	101
Cc1ccc(C(c2sc3nc(C)nn3c2O)N2CCN(C(=O)c3ccco3)CC2)cc1 (stereo not given)	76	100	7	1	23*	97	97*	0	99	96	99	99	90
Cc1ccc(S(=O)(=O)N(C)C)cc1NC(=O)c1ccncc1	99	102	7	1	101	103	/	/	/	/	/	/	/
CC(=O)OC(C)CS(=O)(=O)c1ccccc1 (stereo not given)	29*	30*	1	0	21*	35*	/	1	107	102	106	102	122
COc1ccc(OC)c(/C(O)=C/C(=O)C(=O)Nc2cc(C)ccc2OC)c1	82	68	-2	0	710	49*	/	0	89	75*	87	84	127
CCOCCN(C(=O)c1ccccc1Cl)c1cccc(C)c1C	102	?	/	/	153	165*[activator]	/	0	100	99	99	98	88
COc1ccc(CS(=O)(=O)/C(Cl)=C(/Cl)C(=O)Nc2ccc(OC)nc2)cc1	100	106	0	0	104	104	/	/	/	/	/	/	/
COc1cc2c(cc1OC)CN(S(=O)(=O)c1ccc3c(c1)OCCO3)CC2	98	97	2	0	99	98	/	/	/	/	/	/	/
COCCSc1nnc(NC(=O)C(C)(C)C)s1	104	106	1	0	106	103	/	/	/	/	/	/	/
CC#CC[N+](C)(C)CCCCCCCCCC	115	?	/	/	156	170*[activator]	/	0	105	107	104	106	107
CCOC(=O)C(Oc1ccc2c(-c3ccccc3)cc(=O)oc2c1)c1ccccc1 (stereo not given)	100	99	13	8	103	102	/	/	/	/	/	/	/
Cc1ccc(C)c(NC(=S)N/N=C2\CCc3ccccc32)c1	60	?	/	/	47	45*	/	0	97	96	98	97	113
c1ccc(Cn2cnc3ccccc32)cc1	35*	34*	2	0	26	33*	/	-1	109	116	113	115	112
CCOC(=O)c1cc(-c2ccc(Cl)cc2)nc2c1c(=O)[nH]c(=O)n2CCOC	102	102	19	2	99	100	/	/	/	/	/	/	/
CN1CCN(C(=O)c2cn(-c3ccccc3)nc2-c2cccnc2)CC1	/	144	-1	0	151	152*[activator]	/	-1	101	100	99	101	89
CCN1CCN(C(=O)Cn2nc(-c3ccc(Cl)cc3)ccc2=O)CC1	101	171*[activator]	5	0	100	105	105*	2	104	105	106	104	88
Fc1cccc(Cc2noc(CN3CCCN(C4Cc5ccccc5C4)CC3)n2)c1	96	94	3	1	99	95	/	/	/	/	/	/	/
CCn1c(SCC(=O)Nc2nnc(C)s2)nnc1-c1ccco1	101	98	2	0	104	97	/	/	/	/	/	/	/
Nc1c(Cl)cc(Cl)cc1C(=O)OCC(=O)N1CCCC1	14*	9.7*	1	0	4.0*	11*	/	0	108	109	105	107	110
Cc1ccccc1NC1C=CS(=O)(=O)C1 (stereo not given)	101	105	-1	0	105	103	/	/	/	/	/	/	/

Screens as filed in PubChem.
